Experimental data taken from PubChem BioAssay.
Results filed as inconclusive are left out.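 How the source made its calls, unless noted: active means viability increase at or above a cutoff of the median across tested compounds plus 3 SD (cut at about 8.5% in these data, passing the limit was not always enough); inconclusive means some gains above the cutoff, reason not given; inactive means the rest.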

Tests used:
[1] = S. cerevisiae growth inhibition in permissive medium (OD615), pilot counter-assay for S. cerevisiae lifespan shortening project, permissive growth control (AID 705;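 active means growth inhibition above 25% in both replicates, a cutoff set 3 SD above the mean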); conditions: OD615, 24 h, at 10 µM, hits give high values
How it was run: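 assay system = Saccharomyces cerevisiae strain carrying genetically modified DeaD replicative-lifespan system | medium = SC raffinose/galactose permissive medium | dosing = 10 µM single dose, 0.25% DMSO | schedule = 24 h compound exposure at 30 °C after 4 h pre-growth | measured by = OD at 615 nm | read-out basis = growth inhibition from lowered OD615 after 24 h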

[2] = S. cerevisiae growth inhibition in restrictive medium, OD615, pilot screen, restrictive growth control, yeast lifespan reduction project (AID 706;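 active means growth inhibition above a set limit, 3 SD over mean compound inhibition, in both replicates, cut at about 43% in these data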;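 further: modified DeaD lifespan yeast strain shifted to restrictive glucose medium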); conditions: OD615, 48 h, at 10 µM, hits give high values
How it was run: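 Buffer or medium: CSMM-D glucose medium. Material: genetically modified Saccharomyces cerevisiae, DeaD replicative lifespan assay strain. Times: 48 h compound exposure at 30 °C. Measured by: optical density at 615 nm.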

[3] = doxorubicin toxicity protection in MRP-1 cells – H69AR cells, CellTiter-Glo, duplicate, MRP-1 activator project, pilot screen (AID 807); conditions: H69AR viability with doxorubicin, CellTiter-Glo luminescence; at 10 µM; hits give high values;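 further: compound pretreatment 18-22 h then 72 h combined with doxorubicin; 0% = doxorubicin alone and 100% = vehicle without doxorubicin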
[4] = viability of HCT116 without oncogenic beta-catenin – human colon tumor cells, pilot screen (AID 823;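 active means cell viability at or below a set limit in both duplicate runs, the limit being the all-compound median minus 4 SD, cut at about 23% in these data, passing the limit was not always enough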;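 further: 0% = wells killed by 20 µM Hyamine and 100% = untreated DMSO cell wells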); conditions: HCT116 beta-catenin knockout viability, CellTiter-Glo, 60 h; at 10 µM; hits give low values
[5] = viability of PTEN-null HCT116 cells – cell-based, HCT116 clonal line, CellTiter-Glo, pilot screen (AID 824;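 active means viability at or below 27.92% in each of two runs, the all-compound median minus 4 SD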;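 further: 0% = 20 µM Hyamine control and 100% = vehicle cell control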); conditions: HCT116 PTEN-deleted viability, 60 h, at 10 µM, hits give low values
[6] = RAM pathway blockade in budding yeast – dse1pr::URA3 reporter, 5-FOA selection, pilot screen (AID 869;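 active means inhibition over a set limit, the all-compound mean plus 3 SD, in both replicate runs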;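 further: 0% = DMSO wells with no growth and 100% = 10 µM 1-NA-PP1 with full growth; RAM network block rescues cells from 5-FOA so hits raise OD615 growth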); conditions: S. cerevisiae dse1pr::URA3 5-FOA growth, OD615, 2 d; at 10 µM; hits give high values; strain carries analog-sensitive mutant Cbk1 kinase
[7] = RAM signaling pathway blockade in yeast – S. cerevisiae, Pdr1DBD-CYC8 efflux-inhibited sensitized strain, primary screen (AID 1298;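 active means RAM network inhibition above 8.4% in each of two replicates, 3 SD over the compound average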;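 further: 0% = DMSO untreated cells without growth and 100% = 10 µM 1-NA-PP1 full growth; higher means more yeast growth rescued from 5-FOA killing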); conditions: S. cerevisiae cbk1-as DSE1-URA3 strain, 5-FOA growth OD615, 2 d; at 50 µM; hits give high values

O=C(CNC(=O)c1cnccn1)Nc1ccc(F)c(F)c1F
inactive: growth inhibition [1] -8.69% | growth inhibition [2] 2.7% | viability increase [3] 1.31% | viability [4] 99.9% | viability [5] 92.8% | inhibition [6] 2.68% | RAM network inhibition [7] 7.87%

CC1(C)CC2CC(C)(CN2C(=O)c2cc(-c3ccccc3O)on2)C1 (stereo not drawn)
inactive: growth inhibition [1] -11.4% | growth inhibition [2] -4.57% | viability increase [3] -5.87% | viability [4] 75.5% | viability [5] 61.9% | inhibition [6] 2.44% | RAM network inhibition [7] 6.15%

CCOC(=O)CSc1nc2sc(C(=O)O)c(C)c2c(=O)[nH]1
inactive: growth inhibition [1] 0.2% | growth inhibition [2] -4.45% | viability increase [3] -1.82% | viability [4] 102% | viability [5] 103% | inhibition [6] 1.92% | RAM network inhibition [7] 3.85%

CCCc1nc(C)c(-c2ccc(OC)c(OC)c2)c(=O)[nH]1
inactive: growth inhibition [1] -17.9% | growth inhibition [2] -15.2% | viability increase [3] -0.18% | viability [4] 101% | viability [5] 95.3% | inhibition [6] 2.53% | RAM network inhibition [7] 0.84%

CC(Oc1ccc(Cl)cc1Cl)C(=O)NCCCN(C)C (stereo not drawn)
inactive: growth inhibition [1] -0.77% | growth inhibition [2] 4.78% | viability increase [3] -2.25% | viability [4] 99.6% | viability [5] 100% | inhibition [6] 1.79% | RAM network inhibition [7] 0.78%

CCCOc1ccc(C2c3c(oc4cc(C)c(C)cc4c3=O)C(=O)N2CCCN(C)C)cc1OCC (stereo not drawn)
inactive: growth inhibition [1] -10.6% | growth inhibition [2] -3.15% | viability increase [3] -3.29% | viability [4] 102% | viability [5] 97.7% | inhibition [6] 3.69% | RAM network inhibition [7] -0.16%

CCN1CCN(S(=O)(=O)c2ccc3[nH]c(=O)oc3c2)CC1
inactive: growth inhibition [1] -9.66% | growth inhibition [2] -6.6% | viability increase [3] -0.48% | viability [4] 104% | viability [5] 107% | inhibition [6] 1.5% | RAM network inhibition [7] 4.74%

CC(C)N1CCc2c(sc(NC(=O)c3ccc(S(=O)(=O)N4CCOCC4)cc3)c2C#N)C1
inactive: growth inhibition [1] -4.83% | growth inhibition [2] -3.24% | viability increase [3] -2.2% | viability [4] 85.3% | viability [5] 86.3% | inhibition [6] 0.75% | RAM network inhibition [7] 1.3%

CCS(=O)(=O)N1CCN(Cc2nc3ccccc3c(=O)[nH]2)CC1
inactive: growth inhibition [1] -12.6% | growth inhibition [2] -14.4% | viability increase [3] 0.44% | viability [4] 97.5% | viability [5] 91.8% | inhibition [6] 1.33% | RAM network inhibition [7] 6.05%

CCn1cc(S(=O)(=O)CC(=O)Nc2cc(C)ccc2C)c2ccccc21
inactive: growth inhibition [1] -10.1% | growth inhibition [2] -1.18% | viability increase [3] -0.93% | viability [4] 105% | viability [5] 82.5% | inhibition [6] 2.07% | RAM network inhibition [7] 3.99%

OCCOCCNc1ncnc2nc[nH]c12
inactive: growth inhibition [1] -8.26% | growth inhibition [2] -0.86% | viability increase [3] -0.43% | viability [4] 106% | viability [5] 101% | inhibition [6] 1.8% | RAM network inhibition [7] -0.28%

Cc1sc2nc3ccc(N4CCCC4)nn3c(=O)c2c1C
inactive: growth inhibition [1] -0.905% | growth inhibition [2] 18.9% | viability increase [3] -2.12% | viability [4] 70.1% | viability [5] 75% | inhibition [6] 0.845% | RAM network inhibition [7] 2.93%

COc1ccc(N2CCN(S(=O)(=O)c3cccc4cccnc34)CC2)cc1
inactive: growth inhibition [1] -3.57% | growth inhibition [2] 8.34% | viability increase [3] -2.89% | viability [4] 84.9% | viability [5] 83.6% | inhibition [6] 0.47% | RAM network inhibition [7] 3.66%

COc1ccc2[nH]c(C)c(CCN3C(=O)C4C5C=CC(C5)C4C3=O)c2c1 (stereo not drawn)
inactive: growth inhibition [1] -3.19% | growth inhibition [2] 5.9% | viability increase [3] -2.43% | viability [4] 106% | viability [5] 94.9% | inhibition [6] 0.285% | RAM network inhibition [7] 4.02%

CN(C)S(=O)(=O)Nc1ccc2c(c1)Cc1ccccc1-2
inactive: growth inhibition [1] -17.4% | growth inhibition [2] -9.69% | viability increase [3] -2.09% | viability [4] 92.3% | viability [5] 88.5% | inhibition [6] 1% | RAM network inhibition [7] 4.68%

Cn1c(C(=O)N2CCC(C(N)=O)CC2)cc2c(=O)n(C)c3ccccc3c21
inactive: growth inhibition [1] -2.25% | growth inhibition [2] 1.93% | viability increase [3] -0.97% | viability [4] 110% | viability [5] 99.3% | inhibition [6] 0.085% | RAM network inhibition [7] 2.21%

Cn1c(Cn2c(=O)sc3ccccc32)nnc1SCc1cccc(F)c1
inactive: growth inhibition [1] -7.92% | growth inhibition [2] 2.12% | viability increase [3] -0.5% | viability [4] 71.1% | viability [5] 69.7% | inhibition [6] 3.43% | RAM network inhibition [7] 7.87%

Cc1csc2ncc(C(=O)Nc3ccc(C(F)(F)F)cc3)c(=O)n12
inactive: growth inhibition [1] -10.2% | growth inhibition [2] -17.2% | viability increase [3] -2.44% | viability [4] 84.8% | viability [5] 85.8% | inhibition [6] 3.73% | RAM network inhibition [7] 3.03%

CCOc1ccc(N(CC(=O)NCC(C)C)S(C)(=O)=O)cc1
inactive: growth inhibition [1] 6.66% | growth inhibition [2] -4.28% | viability increase [3] -0.04% | viability [4] 98% | viability [5] 102% | inhibition [6] 0.96% | RAM network inhibition [7] 1.12%

CC1=C(C(=O)OCC2CCCO2)C(c2ccncc2)C2=C(CCCC2=O)N1 (stereo not drawn)
inactive: growth inhibition [1] -16.7% | growth inhibition [2] -8.36% | viability increase [3] -1.77% | viability [4] 98.9% | viability [5] 98.1% | inhibition [6] 2.9% | RAM network inhibition [7] 1.82%

O=C(C1CCC(Cn2c(=O)[nH]c3ccccc3c2=O)CC1)N1CCN(c2ccccc2)CC1 (stereo not drawn)
inactive: growth inhibition [1] -14.3% | growth inhibition [2] -1.08% | viability increase [3] 2.93% | viability [4] 82.6% | viability [5] 67.6% | inhibition [6] 1.81% | RAM network inhibition [7] 6.69%

Cc1cc(C)c2c(n1)nn1c(C)c(CCC(=O)NCc3ccco3)c(C)nc21
inactive: growth inhibition [1] 3.4% | growth inhibition [2] 1.73% | viability increase [3] -4.82% | viability [4] 89.8% | viability [5] 94.8% | inhibition [6] 0.545% | RAM network inhibition [7] 2.09%

O=C(Nc1cccc(Br)c1)c1cc2ccccc2o1
inactive: growth inhibition [1] -5.65% | growth inhibition [2] -7.8% | viability increase [3] -5% | viability [4] 65.5% | viability [5] 64.3% | inhibition [6] 0.03% | RAM network inhibition [7] 3.48%

CC(C)Cc1nc(C(N)=O)c2[nH]c(=O)n(-c3ccc(F)cc3)c2n1
inactive: growth inhibition [1] -21.3% | growth inhibition [2] -27.8% | viability increase [3] -2.13% | viability [4] 100% | viability [5] 91.2% | inhibition [6] 3.68% | RAM network inhibition [7] 8.63%
